This is a sample that favours compounds with a hit; in the whole collection about 1.9% have one here.
HIF activator – HIF pathway transcriptional activation | U2OS HRE-luciferase reporter, luminescence; normalized: DMSO 0%, desferrioxamine 100% | activation, % at 7.5 µM (by protocol) | 300,000 tested, 0.32% active | AID 1910;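 active means mean activation of at least 10% of the iron chelator positive control signal, with at least half of replicates also reaching 10%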
ABHD5 PLIN5 PPI – ABHD5-PLIN5 protein interaction inhibition. 360,000 tested, 0.78% active. Split G. princeps luciferase complementation, luminescence, 4 h. AID 602281. inhibition, % at 4 µM. Q00G26+Q8WTS1;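 active means inhibition above the mean inhibition across every tested compound plus 3 SD, cut at about 22% in these data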;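 further: 0% = DMSO only wells and the 100% control is not disclosed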
FXN GAA850 act – frataxin GAA850 promoter activation; AID 540364; activation, % at 6 µM; 360,000 tested, 0.56% active; HEK293 lucGAA850 FXN promoter luciferase reporter, 24 h; percent of 10 µM SAHA response;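 active means activation above the average of all compounds screened plus 3 SD, cutoff fixed separately per campaign, cut at about 7.5% in these data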;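 further: 0% = DMSO wells and 100% = 10 µM SAHA wells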
Hsp70 activator – Hsp70 transcriptional activation, primary screen. activation, % at 10 µM. 200,000 tested, 0.04% active. HeLa Hsp70 promoter luciferase reporter, luminescence; scaled: vehicle 0, proteasome-inhibitor control 100%;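 active means activation above the mean across all tested compounds plus 3 SD, cutoff set per campaign, cut at about 5.5% in these data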;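 further: 100% = MG132 at 30 µM as the positive control and 0% = DMSO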
Rad51 HR inh – blocks human Rad51 in homologous recombination | Q06609 | hRad51 DNA strand exchange, fluorescence dequenching | inhibition, % at 10 µM | 200,000 tested, 0.085% active | AID 1385;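 active means inhibition above 40% at the single screening dose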;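 further: 0% = DMSO control wells and 100% = blanks with heterologous ssDNA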
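Test system: preformed human Rad51 ssDNA filaments. Compound dosing: single dose, 10 µM final compound. Incubation: filaments 15 min 37 °C, then compound 30 min. Technique: FRET fluorescence dequenching, excitation 485 nm, emission 520 nm. Read-out basis: percent inhibition from fluorescence, normalised to plate control and blank means. Benchmarks: plate controls and plate blanks.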
TAG inh – triacylglycerol accumulation inhibition; 230,000 tested, 0.66% active; H9c2 cells, Nile Red lipid (TAG) fluorescence; cells loaded with 200 µM oleic acid; AID 651582; inhibition, % at 12.5 µM;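 active means pattern-corrected inhibition of lipid staining of at least 50% with the nuclear-stain viability signal not falling by more than 50%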;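 further: 0% = DMSO wells and 100% = triacsin C control wells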
ABHD5-PLIN5 conf – confirmation of human ABHD5-PLIN5 interaction inhibitors; AID 651612; shares compounds with ABHD5 PLIN5 PPI; 2,200 tested, 67% active; biochemical ABHD5-PLIN5 interaction, luminescence; inhibition, % at 4 µM; in the data active means inhibition above about 23%;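 further: 0% = DMSO vehicle wells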
HNF4 split-luc – counter-screen for ABHD5-PLIN5 inhibitors: HNF4 split-luciferase | shares compounds with ABHD5 PLIN5 PPI | HNF4 dimerization, luminescence, biochemical | inhibition, % at 4 µM | 2,200 tested, 77% active;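 active means mean inhibition across replicate wells exceeding the computed hit threshold, cut at about 13% in these data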;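 further: light from luciferase halves that rejoin when HNF4 fusion proteins dimerize; 0% = DMSO only wells and the 100% control is not given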
Target sequence (P41235 whole entry, looked up, the tested form may be a part): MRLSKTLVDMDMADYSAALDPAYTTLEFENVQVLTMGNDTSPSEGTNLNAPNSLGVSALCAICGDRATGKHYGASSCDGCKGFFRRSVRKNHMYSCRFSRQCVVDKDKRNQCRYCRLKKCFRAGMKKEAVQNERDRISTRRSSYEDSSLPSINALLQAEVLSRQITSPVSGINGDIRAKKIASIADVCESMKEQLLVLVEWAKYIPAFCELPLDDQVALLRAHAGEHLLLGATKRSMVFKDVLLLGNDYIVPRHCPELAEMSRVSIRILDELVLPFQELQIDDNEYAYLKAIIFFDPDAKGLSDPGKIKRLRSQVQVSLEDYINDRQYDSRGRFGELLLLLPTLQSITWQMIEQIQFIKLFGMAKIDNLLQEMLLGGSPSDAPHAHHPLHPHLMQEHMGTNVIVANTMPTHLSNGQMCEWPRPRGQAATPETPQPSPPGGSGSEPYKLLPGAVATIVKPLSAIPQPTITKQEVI
* = called active by the depositor; x = no result shown.

SMILES	HIF activator	ABHD5 PLIN5 PPI	FXN GAA850 act	Hsp70 activator	Rad51 HR inh	TAG inh	ABHD5-PLIN5 conf	HNF4 split-luc
O=C(COC(=O)c1cc(-c2ccc(Cl)s2)nc2ccccc12)NCc1ccco1	-0.3	37.8*	-0.1	-0.2	1.3	-1.8	59.0*	55.8*
O=[N+]([O-])c1ccc(/C=N/Nc2nc(NCc3ccccc3)nc(N3CCOCC3)n2)cc1	-1.6	-7.2	0.2	0.0	-2.4	-5.7	x	x
Cc1ccc2c(c1)/C(=C/c1ccc(F)cc1)C(=O)N2	-1.6	34.2*	1.6	x	x	x	45.4*	35.6*
CCSc1nnc(COc2ccccc2)n1CC	-0.1	4.1	1.9	x	5.5	-7.2	x	x
N#C/C(=C\c1cccc(Br)c1)C(=O)N1CCCCC1	0.2	24.1*	0.8	x	x	x	71.3*	53.4*
COc1ccc(CNC(=O)C[C@H]2C[C@H](C(=O)N3CCOCC3)[C@@]3(CCC4CCCC4)c4[nH]c5cc(-c6ccco6)ccc5c4CCN3C2=O)cc1OC	x	28.9*	0.4	x	x	23.1	16.4	12.6*
Cc1ccc(S(=O)(=O)N2C[C@@H]3[C@H]4CC[C@H](C4)[C@@H]3[C@@H](C)[C@H]2c2ccco2)cc1	x	-2.2	-0.5	x	x	-25.6	x	x
Cn1nnnc1SCC(=O)N1CCN(S(=O)(=O)c2ccc(Cl)cc2)CC1	0.0	-5.6	0.0	0.0	5.3	5.8	x	x
COC(=O)C(=C/C(C)=C/c1cccnc1)C(=O)OC	-0.7	33.7*	-3.6	-0.1	1.3	5.2	54.2*	53.2*
Cc1nc(N)ncc1Sc1ccccc1	0.4	2.7	2.8	x	-1.0	-11.1	x	x
Cc1ccc(-c2csc(NC(=O)Cc3ccc(F)cc3)n2)o1	0.5	29.8*	2.1	0.9	-19.8	10.1	59.7*	94.5*
CCOc1cc(/C=C2\CN(CC)C/C(=C\c3ccc(O)c(OCC)c3)C2=O)ccc1O	1.6	82.5*	-13.4	x	x	x	94.0*	81.5*
COCCn1c(=N)c(C(=O)NCc2ccco2)cc2c(=O)n3ccccc3nc21	x	24.8*	0.8	-0.2	1.9	7.1	6.7	33.4*
COc1ccc(NC(=O)C[C@H]2C(=O)N(C3CCCCC3)C[C@@H]2C)cc1	x	-17.4	0.6	x	x	11.3	x	x
NC(=O)c1cc2cc(Br)ccc2oc1=NCc1ccccc1	1.3	61.7*	-1.0	-0.3	0.3	0.4	5.6	29.2*
O=C(Cc1ccc(Cl)cc1Cl)OCC(=O)N1CCCCC1	0.5	-3.9	0.6	x	x	x	x	x
Cc1ccc(-c2cc(C(=O)NCc3ccco3)c3ccccc3n2)s1	0.3	35.0*	4.9	0.4	-5.5	5.4	20.6	15.8*
C[C@H](CO)N1C[C@H](C)[C@@H](CN(C)Cc2ccc(Oc3ccccc3)cc2)Oc2c(NC(=O)C3CC3)cccc2C1=O	x	27.9*	-1.8	x	x	35.4	9.0	4.4
O=C1CCCC(=O)N1c1ccc(F)cc1	0.8	1.3	2.2	x	x	x	x	x
CC(C)NCC(O)Cn1c2c(c3ccccc31)CCc1c-2cnn1-c1ccccc1 (stereo unspecified)	6.3	19.2	-7.3	0.1	24.7	x	x	x
CC(C)N(C(=O)c1ccc(Cc2cn(C)c3ccccc23)nc1)C(C)C	x	-2.4	0.3	x	x	-8.9	x	x
CCOc1cc(/C=N/Nc2nc3ccccc3[nH]2)cc(Br)c1OCC(=O)N(C)C	1.2	2.5	-3.9	-0.3	1.3	11.1	x	x
O=C(Nc1cccc(-c2csc(Nc3ccccc3)n2)c1)c1cc([N+](=O)[O-])cc(C(F)(F)F)c1	0.5	-6.7	-1.8	x	x	27.2	x	x
Cc1cc(Br)cn2c(Cc3cccc(Cl)c3)c(-c3ccco3)nc12	x	28.0*	x	x	x	x	28.5*	40.0*

Source: PubChem BioAssay
